Laboratory results: ChEMBL document CHEMBL3580633, “Benzoxaborole antimalarial agents. Part 4. Discovery of potent 6-(2-(alkoxycarbonyl)pyrazinyl-5-oxy)-1,3-dihydro-1-hydroxy-2,1-benzoxaboroles” (J Med Chem, 2015)

Assays:
Plasmodium berghei [1] = experiment: Antiplasmodial activity against Plasmodium berghei infected in Swiss Webster mouse assessed as mouse survival at 33 mg/kg, po dosed once daily for 4 consecutive days beginning 1 hr after initial infection and measured on day 4 post infection by Giemsa staining method; assay type: functional
How it was run: (§1)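 Female Swiss Webster mice (about 20 g) were infected ip with 6 × 10^6 P. berghei-infected erythrocytes from a donor mouse. They were dosed by oral gavage once daily for 4 days, starting 1 h post-infection, in PEG 300/propylene glycol/water (55/25/20 by weight). Parasitemia was read daily on Giemsa smears from day 4, and mice were euthanized above 50% parasitemia. Percent survival was tracked to 21 days.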

Plasmodium berghei [2] = experiment: Antiplasmodial activity against Plasmodium berghei infected in Swiss Webster mouse assessed as mouse survival at 33 mg/kg, po dosed once daily for 4 consecutive days beginning 1 hr after initial infection and measured on day 5 post infection by Giemsa staining method; assay type: functional; how it was run: as §1
Plasmodium berghei [3] = experiment: Antiplasmodial activity against Plasmodium berghei infected in Swiss Webster mouse assessed as mouse survival at 33 mg/kg, po dosed once daily for 4 consecutive days beginning 1 hr after initial infection and measured on day 6 post infection by Giemsa staining method; assay type: functional; how it was run: as §1
Plasmodium berghei [4] = experiment: Antiplasmodial activity against Plasmodium berghei infected in Swiss Webster mouse assessed as mouse survival at 33 mg/kg, po dosed once daily for 4 consecutive days beginning 1 hr after initial infection and measured on day 7 post infection by Giemsa staining method; assay type: functional; how it was run: as §1
Plasmodium berghei [5] = experiment: Antiplasmodial activity against Plasmodium berghei infected in Swiss Webster mouse assessed as mouse survival at 33 mg/kg, po dosed once daily for 4 consecutive days beginning 1 hr after initial infection and measured on day 8 post infection by Giemsa staining method; assay type: functional; how it was run: as §1
Plasmodium berghei [6] = experiment: Antiplasmodial activity against Plasmodium berghei infected in Swiss Webster mouse assessed as mouse survival at 33 mg/kg, po dosed once daily for 4 consecutive days beginning 1 hr after initial infection and measured on day 9 post infection by Giemsa staining method; assay type: functional; how it was run: as §1
Plasmodium berghei [7] = experiment: Antiplasmodial activity against Plasmodium berghei infected in Swiss Webster mouse assessed as mouse survival at 33 mg/kg, po dosed once daily for 4 consecutive days beginning 1 hr after initial infection and measured on day 10 post infection by Giemsa staining method; assay type: functional; how it was run: as §1
Plasmodium berghei [8] = experiment: Antiplasmodial activity against Plasmodium berghei infected in Swiss Webster mouse assessed as mouse survival at 11 mg/kg, po dosed once daily for 4 consecutive days beginning 1 hr after initial infection and measured on day 4 post infection by Giemsa staining method; assay type: functional
How it was run: (§2)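 Female Swiss Webster mice (about 20 g) infected ip with 6 × 10^6 P. berghei-infected erythrocytes. Oral gavage once daily for 4 days, starting 1 h after infection. Vehicle PEG300/propylene glycol/water (55/25/20 by weight). Giemsa-smear parasitemia counted daily from day 4. Mice euthanised above 50% parasitemia. Survival followed to day 21, 5 mice per dose, chloroquine 30 mg/kg as reference.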

Plasmodium berghei [9] = experiment: Antiplasmodial activity against Plasmodium berghei infected in Swiss Webster mouse assessed as mouse survival at 11 mg/kg, po dosed once daily for 4 consecutive days beginning 1 hr after initial infection and measured on day 7 post infection by Giemsa staining method; assay type: functional; how it was run: as §2
Plasmodium berghei [10] = experiment: Antiplasmodial activity against Plasmodium berghei infected in Swiss Webster mouse assessed as […] dosed orally once daily for 4 consecutive days beginning 1 hr after initial infection and measured on day 4 after onset of treatment by Giemsa staining method; assay type: functional; conditions: po
How it was run: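 In the P. berghei model, female Swiss Webster mice were infected ip with 6 × 10^6 infected erythrocytes. They were gavaged once daily for 4 days from 1 h post-infection, in PEG 300/propylene glycol/water (55/25/20 by weight), with 5 mice per dose. Parasitemia was counted on Giemsa smears. ED90 is the dose reducing parasitemia 90% versus vehicle controls 4 days after therapy began, fitted by nonlinear regression.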

Plasmodium berghei [11] = experiment: Antiplasmodial activity against Plasmodium berghei infected in Swiss Webster mouse assessed as mouse survival at 11 mg/kg, po dosed once daily for 4 consecutive days beginning 1 hr after initial infection and measured on day 9 post infection by Giemsa staining method; assay type: functional; how it was run: as §2
Plasmodium berghei [12] = experiment: Antiplasmodial activity against Plasmodium berghei infected in Swiss Webster mouse assessed as mouse survival at 3 mg/kg, po dosed once daily for 4 consecutive days beginning 1 hr after initial infection and measured on day 4 post infection by Giemsa staining method; assay type: functional; how it was run: as §2
Plasmodium berghei [13] = experiment: Antiplasmodial activity against Plasmodium berghei infected in Swiss Webster mouse assessed as mouse survival at 3 mg/kg, po dosed once daily for 4 consecutive days beginning 1 hr after initial infection and measured on day 5 post infection by Giemsa staining method; assay type: functional; how it was run: as §2
Plasmodium berghei [14] = experiment: Antiplasmodial activity against Plasmodium berghei infected in Swiss Webster mouse assessed as mouse survival at 3 mg/kg, po dosed once daily for 4 consecutive days beginning 1 hr after initial infection and measured on day 6 post infection by Giemsa staining method; assay type: functional; how it was run: as §2
Plasmodium berghei [15] = experiment: Antiplasmodial activity against Plasmodium berghei infected in Swiss Webster mouse assessed as mouse survival at 3 mg/kg, po dosed once daily for 4 consecutive days beginning 1 hr after initial infection and measured on day 7 post infection by Giemsa staining method; assay type: functional; how it was run: as §2
Plasmodium berghei [16] = experiment: Antiplasmodial activity against Plasmodium berghei infected in Swiss Webster mouse assessed as mouse survival at 3 mg/kg, po dosed once daily for 4 consecutive days beginning 1 hr after initial infection and measured on day 8 post infection by Giemsa staining method; assay type: functional; how it was run: as §2
Plasmodium berghei [17] = experiment: Antiplasmodial activity against Plasmodium berghei infected in Swiss Webster mouse assessed as mouse survival at 3 mg/kg, po dosed once daily for 4 consecutive days beginning 1 hr after initial infection and measured on day 9 post infection by Giemsa staining method; assay type: functional; how it was run: as §2
Plasmodium berghei [18] = experiment: Antiplasmodial activity against Plasmodium berghei infected in Swiss Webster mouse assessed as mouse survival at 1 mg/kg, po dosed once daily for 4 consecutive days beginning 1 hr after initial infection and measured on day 5 post infection by Giemsa staining method; assay type: functional; how it was run: as §2
Plasmodium berghei [19] = experiment: Antiplasmodial activity against Plasmodium berghei infected in Swiss Webster mouse assessed as mouse survival at 1 mg/kg, po dosed once daily for 4 consecutive days beginning 1 hr after initial infection and measured on day 8 post infection by Giemsa staining method; assay type: functional; how it was run: as §2
Plasmodium berghei [20] = experiment: Antiplasmodial activity against Plasmodium berghei infected in Swiss Webster mouse assessed as mouse survival at 1 mg/kg, po dosed once daily for 4 consecutive days beginning 1 hr after initial infection and measured on day 9 post infection by Giemsa staining method; assay type: functional; how it was run: as §2
Plasmodium falciparum = experiment: Antimalarial activity against chloroquine-resistant Plasmodium falciparum W2 cultured in human erythrocytes assessed as inhibition of parasite growth incubated for 48 hrs by YOYO-1 staining based flow cytometry; assay type: functional, organism-based; conditions: W2, 48 h
Plasmodium berghei [21] = experiment: Antiplasmodial activity against Plasmodium berghei infected in Swiss Webster mouse assessed as mouse survival at 100 mg/kg, po dosed once daily for 4 consecutive days beginning 1 hr after initial infection and measured on day 5 post infection by Giemsa staining method; assay type: functional; how it was run: as §2
Plasmodium berghei [22] = experiment: Antiplasmodial activity against Plasmodium berghei infected in Swiss Webster mouse assessed as mouse survival at 100 mg/kg, po dosed once daily for 4 consecutive days beginning 1 hr after initial infection and measured on day 7 post infection by Giemsa staining method; assay type: functional; how it was run: as §2
Plasmodium berghei [23] = experiment: Antiplasmodial activity against Plasmodium berghei infected in Swiss Webster mouse assessed as mouse survival at 100 mg/kg, po dosed once daily for 4 consecutive days beginning 1 hr after initial infection and measured on day 9 post infection by Giemsa staining method; assay type: functional; how it was run: as §2
Plasmodium berghei [24] = experiment: Antiplasmodial activity against Plasmodium berghei infected in Swiss Webster mouse assessed as mouse survival at 100 mg/kg, po dosed once daily for 4 consecutive days beginning 1 hr after initial infection and measured on day 10 post infection by Giemsa staining method; assay type: functional; how it was run: as §2

Compound	survival at 33 mg/kg (Plasmodium berghei [1]) [%]	survival at 33 mg/kg (Plasmodium berghei [2]) [%]	survival at 33 mg/kg (Plasmodium berghei [3]) [%]	survival at 33 mg/kg (Plasmodium berghei [4]) [%]	survival at 33 mg/kg (Plasmodium berghei [5]) [%]	survival at 33 mg/kg (Plasmodium berghei [6]) [%]	survival at 11 mg/kg (Plasmodium berghei [8]) [%]	survival at 11 mg/kg (Plasmodium berghei [9]) [%]	ED90 (Plasmodium berghei [10]) [mg/kg]	survival at 11 mg/kg (Plasmodium berghei [11]) [%]	survival at 3 mg/kg (Plasmodium berghei [12]) [%]	survival at 3 mg/kg (Plasmodium berghei [13]) [%]	survival at 3 mg/kg (Plasmodium berghei [14]) [%]	survival at 3 mg/kg (Plasmodium berghei [15]) [%]	survival at 3 mg/kg (Plasmodium berghei [16]) [%]	survival at 3 mg/kg (Plasmodium berghei [17]) [%]	survival at 1 mg/kg (Plasmodium berghei [18]) [%]	survival at 1 mg/kg (Plasmodium berghei [19]) [%]	IC50 (Plasmodium falciparum) [nM]	survival at 100 mg/kg (Plasmodium berghei [21]) [%]	further results
O=C(O)c1cnc(Oc2ccc3c(c2)B(O)OC3)cn1	100	100	100	100	80	40	100	100	30.3	20	100	100	100	60	20	0	100	40	150	100	survival at 33 mg/kg (Plasmodium berghei [7]): 40%; survival at 1 mg/kg (Plasmodium berghei [20]): 0%; survival at 100 mg/kg (Plasmodium berghei [22]): 100%; survival at 100 mg/kg (Plasmodium berghei [23]): 60%; survival at 100 mg/kg (Plasmodium berghei [24]): 60%
NC(=O)c1cnc(Oc2ccc3c(c2)B(O)OC3)cn1	100	100	100	100	100	60	100	100	38.7	60	100	100	100	80	60	0	100	40	210	100	survival at 33 mg/kg (Plasmodium berghei [7]): 0%; survival at 1 mg/kg (Plasmodium berghei [20]): 0%; survival at 100 mg/kg (Plasmodium berghei [22]): 100%; survival at 100 mg/kg (Plasmodium berghei [23]): 60%; survival at 100 mg/kg (Plasmodium berghei [24]): 0%
COC(=O)c1cnc(Oc2ccc3c(c2)B(O)OC3)cn1	100	100	100	100	100	100	100	100	7	80	100	100	100	100	80	40	100	40	1.4	100	survival at 33 mg/kg (Plasmodium berghei [7]): 100%; survival at 1 mg/kg (Plasmodium berghei [20]): 0%; survival at 100 mg/kg (Plasmodium berghei [22]): 100%; survival at 100 mg/kg (Plasmodium berghei [23]): 100%; survival at 100 mg/kg (Plasmodium berghei [24]): 100%
O=C(O)c1ccc(Oc2ccc3c(c2)B(O)OC3)cn1	100	100	100	100	60	0	100	100	21.1	0	100	100	100	60	20	0	100	0	170	100	survival at 100 mg/kg (Plasmodium berghei [22]): 100%; survival at 100 mg/kg (Plasmodium berghei [23]): 0%
